Measurements collected from several papers.
Cell line: PC-3
Effect on: cell growth or viability
Technique: MTT

SMILES	setting	IC50 [µM]
COc1ccc(-c2cc(-c3cc(OC)ccc3OC)c3c(=O)[nH]c(=O)[nH]c3n2)cc1	48 h	19.1
CCOc1nc(-c2cccc(O)c2)cc(-c2cc3cc(Cl)ccc3nc2N2CCOCC2)c1C#N	72 h	0.174
Cc1nc(N(C)c2ccc3c(c2)/C(=C/c2ccccc2Cl)C(=O)N3C)c2ccccc2n1	–	23.7
Cc1ccc(-c2cc(-c3c(Cl)cccc3Cl)c3c(=O)n(C)c(=O)n(C)c3n2)cc1	48 h	9.89
COc1cc2ncnc(N(C)c3ccc4c(c3)/C(=C/c3cccc(Cl)c3)C(=O)N4C)c2cc1OC	–	5.5
Cc1ccc(-c2cc(-c3c(Cl)cccc3Cl)c3c(=O)[nH]c(=O)[nH]c3n2)cc1	48 h	48.9
CCOc1nc(-c2cccc(O)c2)cc(-c2cc3ccccc3nc2N2CCOCC2)c1C#N	72 h	0.118
Cc1nc(Nc2ccc3c(c2)CC(=O)N3)c2ccccc2n1	–	20.6
Nc1n[nH]c2nc(-c3cccc(O)c3)cc(-c3cc4ccccc4nc3N3CCOCC3)c12	72 h	0.0564
COc1cccc2c1C(=O)c1c(O)c3c(c(O)c1C2=O)C[C@@](O)(C(=O)CO)C[C@@H]3O[C@H]1C[C@H](N)[C@H](O)[C@H](C)O1	72 h	0.61
CCCOc1nc(-c2cccc(O)c2)cc(-c2cc3ccccc3nc2N2CCOCC2)c1C#N	72 h	0.155
COc1ccc(-c2cc(-c3ccc(C)cc3)nc3c2c(=O)n(C)c(=O)n3C)cc1OC	48 h	38.9
Cc1nc(Nc2ccc3c(c2)/C(=C/c2ccccc2C)C(=O)N3)c2ccccc2n1	–	26.7
[NH2][Pt]([NH2])([Cl])[Cl]	–	8.3
